Assay outcomes: PubChem, several laboratories
A selection: hits, their analogues and other compounds. The true share with any hit is near 4.3%.
TAAR1 antagonist = human TAAR1 antagonism; Q96RJ0; hit rate 1.5% among 360,000; CHO RD-HGA16 TAAR1, Fluo-8 calcium fluorescence, antagonist; inhibition, % at 3 µM;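 active = inhibition above a per-plate cutoff, the mean inhibition of test compounds on that plate plus 3 SD, cut at about 49% in these data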;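 also: 0% = DMSO plus EC80 beta-PEA response and 100% = DMSO alone without agonist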
Target sequence (Q96RJ0 whole entry, looked up): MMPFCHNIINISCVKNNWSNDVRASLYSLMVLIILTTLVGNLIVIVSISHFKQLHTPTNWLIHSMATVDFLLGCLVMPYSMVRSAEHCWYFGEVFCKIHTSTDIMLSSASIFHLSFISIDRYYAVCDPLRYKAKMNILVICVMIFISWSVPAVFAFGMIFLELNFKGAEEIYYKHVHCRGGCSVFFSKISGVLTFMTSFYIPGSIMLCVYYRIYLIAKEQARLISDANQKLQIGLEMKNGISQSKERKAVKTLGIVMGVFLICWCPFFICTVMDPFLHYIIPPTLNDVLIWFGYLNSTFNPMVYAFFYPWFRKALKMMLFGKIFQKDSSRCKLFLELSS
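Test system – hTAAR1-expressing CHO RD-HGA16 cells, Gα16-coupled · Also added – β-PEA at EC80 concentration, post-compound challenge · Compound – 3 µM, single point · Incubation – dye loading 75 min at 37 °C, then 30 min room temperature · Measured by – Fluo-8 intracellular calcium dye fluorescence, real-time kinetic reads · Benchmarks – vehicle and agonist controls · Replicates – singlicate, one well per test compound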
Beta2AR agonist = human beta-2 adrenergic receptor agonism by FAP | AID 504454 | Am2.2-beta2AR cells, FAP receptor internalization, flow cytometry | response, % (no concentration beside the values) | hit rate 0.43% among 340,000;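 active = response above a set limit, near 3 SD of response in nonfluorescent compounds, cut at about 42% in these data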
TAAR1 agonist = agonists of human TAAR1 | Q96RJ0 | CHO RD-HGA16 TAAR1, Fluo-8 calcium fluorescence; vehicle wells 0%, saturating PEA agonist 100% | activation, % at 3 µM | hit rate 0.99% among 360,000 | AID 624467;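 active = activation above the mean activation of all test compounds in the run plus 3 SD, cut at about 38% in these data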
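Test system: RD-HGA16 (CHO) cells co-expressing Gα16 and hTAAR1 / Benchmarks: DMSO vehicle as 0%, PEA at EC100 as 100% / Repeats: no replicates (n 1) / Measure: % activation from peak over basal fluorescence ratio, DMSO-to-PEA scaled / Timing: 17-24 h plating, Fluo-8 75 min 37 °C, 30 min RT / Technique: kinetic Fluo-8 calcium fluorescence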
m5-HT2A agonist = activates the mouse 5-HT2A serotonin receptor; P35363; CHO-K1 mHTR2A beta-arrestin complementation, luminescence; percent of 30 µM serotonin response; activation, % at 7.6 µM; hit rate 0.66% among 360,000;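 active = activation above a run cutoff, the mean activation of all tested compounds plus 3 SD, cut at about 14% in these data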;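 also: 0% = plate median of compound wells and 100% = 30 µM serotonin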
MC4R antagonist = blocks human MC4R cAMP signaling; inhibition, % at 6.5 µM; P32245; hit rate 0.48% among 360,000; MC4R-expressing cells, MTII-stimulated cAMP, LANCE TR-FRET;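 active = inhibition above its plate's cutoff, the mean of tested wells on that plate plus 3 SD, cut at about 29% in these data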;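 also: 0% = Melanotan II alone and 100% = Melanotan II plus saturating MCL0020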
Target sequence (P32245 whole entry, looked up): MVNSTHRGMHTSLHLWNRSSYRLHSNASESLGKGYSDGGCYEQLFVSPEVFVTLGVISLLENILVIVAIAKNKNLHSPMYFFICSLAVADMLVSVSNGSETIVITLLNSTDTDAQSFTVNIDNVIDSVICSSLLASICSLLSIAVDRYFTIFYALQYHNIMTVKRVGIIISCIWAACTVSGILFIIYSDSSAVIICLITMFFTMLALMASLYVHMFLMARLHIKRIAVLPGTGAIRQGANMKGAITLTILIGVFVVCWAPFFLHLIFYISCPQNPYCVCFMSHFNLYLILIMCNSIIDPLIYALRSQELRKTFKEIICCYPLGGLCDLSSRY
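system = U2OS cells with stable human MC4R expression | also added = Melanotan II challenge after compound preincubation | dosing = one concentration, 6.5 µM nominal | incubation = compound 30 min, challenge 1 h, detection 1 h | measured by = TR-FRET with Eu-cAMP and labeled anti-cAMP, 671 nm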
MC4R ag barr = activates human MC4R beta-arrestin recruitment | P32245 | U2OS MC4R beta-arrestin complementation, luminescence; percent of melanotan II response, DMSO zero | activation, % at 8.9 µM | hit rate 0.98% among 360,000 | AID 540308;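 active = activation above a per-plate cutoff, the mean activation of sample wells on that plate plus 3 SD, cut at about 8% in these data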
Active calls of the source: *; / = not tested or not shown.

SMILES	TAAR1 antagonist	Beta2AR agonist	TAAR1 agonist	m5-HT2A agonist	MC4R antagonist	MC4R ag barr
O=C(COC(=O)c1cc(C(F)(F)F)cc(C(F)(F)F)c1)NCc1ccc(Cl)cc1	-6.9	-8.5	4.3	0.0	-0.8	8.7*
C[C@@H]1CCCCO[C@H](CN(C)C(=O)C2CCCCC2)[C@@H](C)CN([C@H](C)CO)C(=O)c2cc(NS(=O)(=O)c3cccs3)ccc2O1	0.5	/	-1.0	/	/	/
COc1ccc(NC(=O)c2cc(-c3ccccn3)nc3ccccc23)c(OC)c1	54.4*	-0.5	13.8	0.4	3.8	-1.1
CCCn1nnc(NC(=O)c2ccc(-c3cccc(Cl)c3)o2)n1	10.1	-0.4	23.6	-3.1	4.8	0.2
CCOc1cccc(C(=O)Nc2nc(-c3ccc(S(=O)(=O)N4CCOCC4)cc3)cs2)c1	53.5*	14.9	14.1	5.6	5.0	-2.1
O=c1c2cc(Cl)ccc2[nH]c(=S)n1Cc1ccco1	2.7	-4.8	7.2	-2.6	18.7	5.1
Cc1ccc2nc(N(CCCN(C)C)C(=O)c3ccc(S(=O)(=O)N4CCc5ccccc5C4)cc3)sc2c1	7.4	17.5	45.1*	-7.1	8.2	8.7*
O=C(COC(=O)c1ccc(Cl)c(S(=O)(=O)N2CCCCCC2)c1)Nc1ccccc1	53.3*	-0.4	10.0	1.3	1.6	0.6
COCC(=O)Nc1sc2c(c1C(=O)OC)CCCC2	-9.1	-1.3	0.7	1.8	-10.0	-3.3
COc1ccc(NC(=O)c2cc(-c3cccs3)on2)cc1OC	13.1	0.6	42.3*	0.4	-12.4	5.0
Cc1cc(C)cc(N(CC(=O)NC2CCCC2)C(=O)CCC(=O)Nc2nc(C)cs2)c1	-6.7	3.9	43.3*	-1.4	12.2	-1.3
O=C1OCC2=C1C(c1ccc(F)cc1)CC(=O)N2c1ccccc1 (configuration not stated)	/	6.2	/	1.4	10.9	1.0
COC(=O)[C@]12C[C@H](CC(=O)NCC34CC5CC(CC(C5)C3)C4)C(=O)N(Cc3ccc4c(c3)OCO4)C1=C[C@H](C(C)(C)C)O[C@@H]2C	3.6	/	-1.0	/	/	/
Cc1nn(C(=O)c2nn(C)cc2[N+](=O)[O-])c(C)c1Br	-1.2	0.0	8.4	29.9*	5.8	-2.4
CN(c1cccc(Cl)c1)S(=O)(=O)c1cccc(C(=O)Nc2nc3ccccc3[nH]2)c1	61.0*	4.1	12.1	-2.7	7.3	-1.0
COc1ccc(CCNC(=O)c2cc(-c3ccccc3)on2)cc1OC	-5.2	1.4	23.0	2.7	14.1	9.5*
COc1ccc(NC(=O)COC(=O)CCNC(=O)c2ccco2)cc1Cl	12.4	-1.9	43.4*	1.2	-1.2	0.4
CCCNC(=O)c1ccc(N2CCC3(CC2)CC(c2cccc(Br)c2)=NO3)c([N+](=O)[O-])c1	50.7*	-4.1	5.1	3.6	11.8	-0.6
CCN(CC)S(=O)(=O)c1ccc(OC)c(NC(=O)OCc2ccccc2)c1	15.3	2.1	-3.1	-8.0	9.9	0.0
CC1(C(=O)Nc2ccc3[nH]ncc3c2)CCN1C(=O)Cc1ccc(-c2ccccc2)cc1 (configuration not stated)	49.7*	/	18.3	-5.2	4.3	1.5
C/C(N)=C(/C#N)C(=O)COC(=O)CNS(=O)(=O)c1ccc2ccccc2c1	-1.7	-8.1	-0.6	3.4	18.5	2.2
O=[N+]([O-])c1ccc(-[n+]2nc(-c3ccccc3)nn2-c2ccccc2)cc1	-4.2	2.4	3.1	-0.7	8.7	0.8
Cc1ccc(NC(=O)CCn2c(=S)oc3ccccc32)cc1F	8.4	-3.9	-2.5	-7.9	3.7	8.3*
O=[N+]([O-])c1ccc2[nH]cc(S(=O)(=O)N3CCN(c4cccc(Cl)c4)CC3)c2c1	8.9	8.5	4.9	2.8	5.3	-3.1
CC(C)(C)c1ccc(C(=O)NCCC(=O)Nc2cc(Cl)ccc2N2CCOCC2)cc1	-14.0	-2.5	-0.8	-0.7	9.2	0.3
SMILES	TAAR1 antagonist	Beta2AR agonist	TAAR1 agonist	m5-HT2A agonist	MC4R antagonist	MC4R ag barr
COc1cccc(C2=NOC(C(=O)NCc3ccccn3)C2)c1 (configuration not stated)	-21.5	-1.6	45.1*	2.6	1.4	-1.4
COc1ccc(-c2nnc(SCc3nc4ccccc4c(=O)[nH]3)o2)cc1	33.3	6.5	4.2	-2.7	-15.0	8.2*
O=C(C[C@H]1C[C@H](C(=O)N2CCCCC2)[C@@]2(CCc3ccccc3)c3[nH]c4cc(-c5ccco5)ccc4c3CCN2C1=O)NCCN1CCOCC1	23.7	42.5*	4.4	-0.2	2.4	1.5
c1ccc(C2Nc3ccccc3Oc3ccccc32)cc1 (configuration not stated)	14.4	-0.3	39.5*	-2.3	2.8	0.5
CC1=NN(c2ccccc2)C(c2ccco2)C1 (configuration not stated)	-3.3	-2.7	0.3	-1.4	-0.5	-1.3
CC(C)(C)NC(=O)NC(=O)COC(=O)c1ccc(OC(F)F)cc1	-7.3	-2.1	-0.7	2.2	-3.2	1.7
COc1cc(Nc2cc(C)n(-c3ccc(Cl)c(OC)c3)c(=O)c2)ccc1Cl	-13.2	/	-1.7	/	/	/
Cc1cc(Br)ccc1NC(=O)CN(C)C(=O)C1CCN(c2ncnc3sc(C)c(C)c23)CC1	56.8*	23.3	11.6	-1.7	6.4	-0.9
COCc1[nH]nc2c1C(c1ccc3c(c1)OCO3)N(c1ccc(OC)cc1)C2=O (configuration not stated)	-23.3	/	0.8	/	/	/
Cc1ccc(CCNC(=O)C2CCN(S(=O)(=O)c3ccc4c(c3)NC(=O)C(C)S4)CC2)cc1 (configuration not stated)	60.9*	1.3	13.2	3.2	2.4	-0.8
O=C(/C=C/c1ccc(Cl)cc1)N1CCN(c2c(Cl)cccc2[N+](=O)[O-])CC1	-4.3	-0.3	1.3	-4.8	0.7	-5.1
C=CCNc1ncnc2c1ncn2[C@H]1CN(CCc2ccccc2)C[C@@H](CO)O1	-18.0	/	37.6*	6.5	4.5	1.3
O=c1oc2ccccc2c(O)c1/C=C1\C=Nc2ccccc21	-7.2	48.0*	14.8	2.8	-5.1	-1.2
